{"source": "ChEMBL document CHEMBL4765360", "about": "“Design, synthesis and biological evaluation of novel potent STAT3 inhibitors based on BBI608 for cancer therapy” (Eur J Med Chem, 2020)", "key": {"MDA-MB-231 [1]": {"tested_on": "MDA-MB-231", "test": "Effect on STAT3 expression in human MDA-MB-231 cells at 0.75 to 3 uM incubated for 24 hrs by Western blot analysis", "assay_type": "functional, cell-based", "details": "dose 0.75-3 µM", "outline": "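MDA-MB-231 cells treated with a range of concentrations for 24 h. RIPA lysates with PMSF, 40 µg protein/lane, on 10% SDS-PAGE, then PVDF. Blocked in 5% milk/TBST for 2 h. Primary antibodies to STAT3, p-STAT3(Y705), STAT1, p-STAT1(Y701), c-Myc and Cyclin D1 overnight at 4 °C; GAPDH as loading control. HRP secondary for 1 h; ECL detection.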"}, "MDA-MB-231 [2]": {"tested_on": "MDA-MB-231", "test": "Induction of apoptosis in human MDA-MB-231 cells assessed as viable cells at 2 uM incubated for 24 hrs by annexin V-FITC and PI staining based flow cytometry analysis (reference value: 93.37 %)", "assay_type": "functional", "details": "read-out: Activity"}, "MDA-MB-231 [3]": {"tested_on": "MDA-MB-231", "test": "Induction of apoptosis in human MDA-MB-231 cells assessed as early apoptotic cells at 2 uM incubated for 24 hrs by annexin V-FITC and PI staining based flow cytometry analysis (reference value: 2.69 %)", "assay_type": "functional"}, "MDA-MB-231 [4]": {"tested_on": "MDA-MB-231", "test": "Induction of apoptosis in human MDA-MB-231 cells assessed as late apoptotic cells at 2 uM incubated for 24 hrs by annexin V-FITC and PI staining based flow cytometry analysis (reference value: 3.72 %)", "assay_type": "functional"}, "MDA-MB-231 [5]": {"tested_on": "MDA-MB-231", "test": "Induction of cell cycle arrest in human MDA-MB-231 cells assessed as S phase accumulation at 4 uM incubated for 24 hrs by PI staining based flow cytometry analysis (reference value: 26.21 %)", "assay_type": "functional"}}, "note": "Calls of active or inactive are those of the source. The calls are words filed in the database; no cut-off is given here."}
{"smiles": "COc1ccc(NC2=CC(=O)c3cc(C(C)=O)oc3C2=O)cc1", "values": [{"measurement": "Activity", "setting": "MDA-MB-231 [1]", "value": "inactive"}, {"measurement": "viability at 2 µM", "setting": "MDA-MB-231 [2]", "value": 82.2, "unit": "%"}, {"measurement": "Activity", "setting": "MDA-MB-231 [3]", "value": 4.69, "unit": "%"}, {"measurement": "Activity", "setting": "MDA-MB-231 [4]", "value": 12.69, "unit": "%"}, {"measurement": "Activity", "setting": "MDA-MB-231 [5]", "value": 57.09, "unit": "%"}]}
